Screening results deposited in PubChem by several laboratories.
eIF4H FP inh: inhibitors of RNA binding by human eIF4H. Q15056. 290,000 compounds, 0.94% hits. eIF4H fluorescence polarization binding assay. inhibition, % at 35 µM;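 also: calls also rest on retests at 20 µM and on dose response follow-up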
PABP1 MLLE inh: blocks PAM2 peptide binding to the PABP1 MLLE domain; P11940; GST-MLLE / FITC-PAM2 fluorescence polarization; inhibition, % at 20 µM; 360,000 compounds, 0.36% hits; in the data active = inhibition above about 35%, passing the limit was not always enough
NS3 helicase inh: inhibitors of Hepatitis C virus NS3 helicase. NS3 helicase DNA unwinding, Cy5 molecular beacon fluorescence. inhibition, % at 10.9 µM. 290,000 compounds, 0.56% hits;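 active = inhibition above the mean of all tested compounds plus 3 SD, set per campaign, cut at about 35% in these data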
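Assay system – hepatitis C virus NS3 helicase domain fragment enzyme · Buffer or medium – MOPS pH 6.5, MgCl2, DTT, Tween20, BSA · Reagent – Cy5/quencher beacon DNA duplex and ATP to start · Compound – single 10.9 µM dose · Timing – 1 h at 25 °C · Technique – Cy5 beacon fluorescence read at start and 1 h · Measure – % inhibition of unwinding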
core dimer inh: blocks dimerization of HCV core protein; 300,000 compounds, 0.33% hits; TR-FRET GST/Flag-core106 dimerization, 1536-well; inhibition, % at 5 µM; AID 1899;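 active = inhibition above the mean of all tested compounds plus 3 SD, set per screening campaign, cut at about 45% in these data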
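Assay system: GST-tagged and Flag-tagged HCV core protein residues 1-106 / Times: compound-protein-antibody incubation 4 h at 22.5 °C / Signal: time-resolved FRET, ex 340 nm, em 617 and 671 nm / Evaluation: % inhibition based on acceptor/donor emission ratio / Benchmarks: wells lacking GST-core106 and wells with excess unlabelled core106 / Repeats: singlicate, one well per compound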
PABP polyA inh: blocks human PABP binding to poly(A) RNA; 290,000 compounds, 1% hits; P11940; AID 2014; inhibition, % at 35 µM; fluorescence polarization;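 also: calls also rest on retests at 20 µM and on dose response follow-up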
DNA FID counter: displaces DNA intercalator in HCV helicase counter-screen. DNA fluorescent intercalator displacement, fluorescence. inhibition, % at 7.9 µM. 290,000 compounds, 0.17% hits. AID 1845; in the data active = inhibition above about 37%;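 also: higher means more ethidium bromide displaced from hairpin DNA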
Each line names hits and unclear results; the compound was inactive in the other large screens. Most compounds without a hit are left out; they make up all but 2% or so of the library. Unless noted, no rule for the calls is given here.

COc1ccc(C(=O)/C=C/c2ccc(N3CCCCC3)c([N+](=O)[O-])c2)c(OC)c1	none
CCN(CC)S(=O)(=O)c1cccc(C(=O)N/N=C/c2cccc(O)c2O)c1	eIF4H FP inh inconclusive, NS3 helicase inh 45.5, PABP polyA inh inconclusive
CC(C)n1c(-c2ccccc2)nc(=S)c2c1CCCC2	none (no result: PABP1 MLLE inh)
CCC(C)[C@H](NC(=O)N1CC(=O)Nc2ccccc21)C(=O)N[C@H](C(=O)O)c1ccccc1 (some centres undefined)	none (no result: eIF4H FP inh, PABP polyA inh)
CSc1ccc(C2NC(=O)c3ccccc3N2)cc1 (centres undefined)	none (no result: eIF4H FP inh, NS3 helicase inh, PABP polyA inh, DNA FID counter)
CCCc1cc(=O)n2[nH]c(-c3ccc(Cl)cc3)cc2n1	none
Cc1cccc(CN2C(=O)N/C(=C/c3ccc(C)s3)C2=O)c1	eIF4H FP inh 69, PABP polyA inh 88
COC(=O)c1c(NC(=O)c2cccc([N+](=O)[O-])c2)sc(C(N)=O)c1C	eIF4H FP inh 63, PABP polyA inh 28
CCOC(=O)c1cnc2ccc(Br)cc2c1NCCO	none
C#CCOCCOCCOCCNc1nc(N2CCN(C(=O)[C@H]([C@@H](C)CC)n3cc([C@@H](N)CC(C)C)nn3)CC2)nc(N2CCN(C(=O)[C@H](CCCCN)n3cc([C@@H](N)C(C)CC)nn3)CC2)n1 (some centres undefined)	DNA FID counter 45.5
CC(=O)NC(c1ccc(F)c(F)c1)c1nc(-c2ccc(C)c(C)c2)cs1 (centres undefined)	none (no result: eIF4H FP inh, NS3 helicase inh, core dimer inh, PABP polyA inh, DNA FID counter)
COC(=O)C(C(=O)OC)=C(/C=C/C=C/N(C)C)N(C)C	eIF4H FP inh 100.8, PABP polyA inh 91.1
CCOc1ccccc1-n1nnnc1SCC(=O)NC(=O)NCc1ccco1	eIF4H FP inh 60.7, core dimer inh 57.0, PABP polyA inh 23.1
Cc1nc2ccccn2c1/C(O)=C1\C(=O)C(=O)N(CCN(C)C)C1c1ccco1 (centres undefined)	PABP1 MLLE inh 50
O=C1Nc2ccccc2/C1=C/c1cnc(-c2ccccc2)[nH]1	eIF4H FP inh inconclusive, core dimer inh 48, PABP polyA inh inconclusive
CC1=C(C#N)C(=O)N(C2CCS(=O)(=O)C2)C(=O)/C1=C\c1ccco1 (centres undefined)	eIF4H FP inh 102, core dimer inh 78, PABP polyA inh 88 (no result: PABP1 MLLE inh)
Cc1nc(NC(=S)NC(=O)c2cccs2)ccc1Br	none
O=C(N/N=C/C(Br)=C/c1ccccc1)c1n[nH]c2c1CCC2	core dimer inh 68.8
CCOc1ccc(S(=O)(=O)NCCC(=O)NCC2(N3CCCCC3)CCCCC2)cc1	eIF4H FP inh 94.0, PABP polyA inh 51.1
Cn1nnc(NC(=S)NC(=O)c2cccc3c(Br)cccc23)n1	PABP1 MLLE inh 39.7
Cc1ccc(-c2cc(C(=O)Nc3ccc(S(=O)(=O)Nc4nccs4)cc3)c3ccccc3n2)c(C)c1	eIF4H FP inh 60, PABP polyA inh active
Cc1c(Cl)cccc1-n1c(SCC(=O)N2CCC(C(=O)O)CC2)nc2ccccc2c1=O	none
CCCCNC(=S)NNC(=O)c1csc(C)c1	eIF4H FP inh active, PABP polyA inh 53
OC(c1ccc(F)c(F)c1)c1nc(-c2ccc3c(c2)OCO3)cs1 (centres undefined)	none (no result: eIF4H FP inh, NS3 helicase inh, core dimer inh, PABP polyA inh, DNA FID counter)
CC(C)COC(=O)C(C#N)c1nc2ccccc2nc1N1CCN(Cc2ccccc2)CC1 (centres undefined)	eIF4H FP inh 44.4, PABP polyA inh 62.9
O=C1NC(=O)C(c2ccccc2[N+](=O)[O-])=C1Nc1ccc(O)c(Cl)c1	eIF4H FP inh 67, PABP polyA inh 40
O=C(NCC1CCCO1)c1onc(CSc2ccccc2)c1C(=O)O (centres undefined)	none
Cc1ccc(C(=O)NC(=S)Nc2cccc(-c3nc4ccccc4s3)c2)cc1	PABP1 MLLE inh 40.8
C#CCOCCOCCOCCNc1nc(N2CCN(C(=O)[C@H](CCCCN)n3cc([C@@H](N)CO)nn3)CC2)nc(N2CCN(C(=O)[C@H](CCCCN)n3cc([C@@H](N)CC(C)C)nn3)CC2)n1	none (no result: eIF4H FP inh, NS3 helicase inh, core dimer inh, PABP polyA inh, DNA FID counter)
COc1ccc(NS(=O)(=O)c2cccc(NC(=O)CCC(=O)c3ccc(Cl)cc3)c2)cc1	eIF4H FP inh active
COc1ccc(Cc2nnc(NC(=O)Cc3cccs3)s2)cc1OC	core dimer inh 74
CC1(C)Oc2ccc3ccc(=O)oc3c2C(N2CCCCC2)C1O (centres undefined)	eIF4H FP inh 42
c1ccc(COc2ncnc3c2ncn3CCCNC2CCN(Cc3ccccc3)CC2)cc1	none (no result: eIF4H FP inh, NS3 helicase inh, core dimer inh, PABP polyA inh, DNA FID counter)
Cc1nc2ccc(C(=O)NCCc3c[nH]c4ccccc34)cn2c1N(C)C(=O)CCc1ccccc1	none (no result: eIF4H FP inh, NS3 helicase inh, core dimer inh, PABP polyA inh, DNA FID counter)
CC1=NN(c2ccccc2)C(=O)C1C(=S)SC1CC(=O)NC1=O (centres undefined)	PABP1 MLLE inh 49 (no result: eIF4H FP inh, NS3 helicase inh, core dimer inh, PABP polyA inh, DNA FID counter)
C#Cc1ccc([C@@H]2C=C(C(=O)OCC=C)O[C@H](OCC)[C@H]2CCCO)cc1	eIF4H FP inh 88
CC1Cc2ccccc2N1C(=S)NC(=O)c1ccco1 (centres undefined)	eIF4H FP inh 2.5, PABP polyA inh 68
C/C=C/COC(=O)c1[nH]c2c(c1C)C(=O)CC(c1ccco1)C2 (centres undefined)	core dimer inh 53.2 (no result: eIF4H FP inh, PABP polyA inh)
Cc1c(C(=O)N(C)Cc2ccc(F)cc2)sc(=O)n1Cc1ccccc1C#N	none (no result: eIF4H FP inh, NS3 helicase inh, core dimer inh, PABP polyA inh, DNA FID counter)
COc1ccc(Nc2ccc(N3C(=O)CC(C)C3=O)cc2[N+](=O)[O-])cn1 (centres undefined)	PABP1 MLLE inh 40.3, PABP polyA inh 2.6
O=C(NNC(=O)C1C2CCC(C2)C1C(=O)O)c1ccc(Br)o1 (centres undefined)	PABP polyA inh 59 (no result: PABP1 MLLE inh)
COc1cc(CCC(=O)Nc2ccc(S(=O)(=O)NC3=NCCCCC3)cc2)cc(OC)c1OC	eIF4H FP inh active
COCc1ccc(C(=O)NC2CCCc3c2cnn3-c2cc(C)cc(C)c2)s1 (centres undefined)	none (no result: core dimer inh)
COc1cc(/C=C2\SC(=Nc3ccccc3)N(CCc3c[nH]c4ccccc34)C2=O)ccc1OC(C)C(=O)O (centres undefined)	none
Cc1[nH]c2ccccc2c1/C=C(\C#N)C(=O)NC1CC1	none
O=C1NC(=S)S/C1=C/c1ccc(N2CCOCC2)o1	eIF4H FP inh 87, PABP polyA inh 1.3
Nc1c(NCc2ccccc2F)c(=O)[nH]c(=O)n1Cc1ccccc1	eIF4H FP inh 51, PABP polyA inh 51
CCOC(=O)c1c(C)[nH]c(C)c1S(=O)(=O)N1CCN(C(=O)c2ccco2)CC1	none
O=C(CSc1nnc2c3ccccc3c3ccccc3c2n1)Nc1ccccc1	none (no result: PABP1 MLLE inh)
CCC(CC)C(=O)Nc1nnc(S(=O)(=O)Nc2ccccc2C)s1	none
CC1(C)CC(NCc2cccc([N+](=O)[O-])c2)CC(C)(C)N1	eIF4H FP inh 81, PABP polyA inh 61
COc1ccc(-n2c(-c3ccccc3)nc(=S)c3c2CCCC3)cc1	core dimer inh 77.1
O=C(c1ccc2c(c1)C(=O)N(CCCO)C2=O)c1ccc2c(c1)C(=O)N(CCCO)C2=O	none
Cc1cccc(N2C(S)=C(C#N)C(=O)NC2c2ccco2)c1 (centres undefined)	none
COc1ccc(NC(=O)Nc2nnc([C@H]3C[C@H](O)[C@@H](CO)O3)s2)cc1	none (no result: eIF4H FP inh, NS3 helicase inh, core dimer inh, PABP polyA inh, DNA FID counter)
CC(=O)Nc1nnc(SCC(=O)NCCOc2ccccc2)s1	eIF4H FP inh active, PABP polyA inh 50.9
CCOC(=O)C1CCCN(C(=O)CCCn2nnnc2CN2CCC(C)CC2)C1 (centres undefined)	none
